Compound activity from PubChem BioAssay.
PREPL inh – inhibitors of human prolyl oligopeptidase-like enzyme PREPL. 320,000 compounds, 0.68% hits. recombinant PREPL, fluorescence polarization activity-based probe. inhibition, % at 5.96 µM. Q4J6C6; in the data active = inhibition above about 43%;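 also: 0% = enzyme with DMSO and 100% = wells lacking enzyme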
EBNA-1 inhibitor – blocks EBNA-1 binding to DNA | EBNA-1 DNA binding, fluorescence polarization | inhibition, % at 14.8 µM | 300,000 compounds, 0.34% hits | AID 1950; in the data active = inhibition above about 28%
ZTA counter – counter-screen for EBNA-1 inhibitors: inhibitors of Epstein-Barr virus ZTA; P03206; ZTA-DNA binding, fluorescence polarization; inhibition, % at 11 µM; 320,000 compounds, 0.15% hits; in the data active = inhibition above about 33%
UBC13 polyUb – human UBC13 polyubiquitination inhibition | P61088 | UBC13 polyubiquitin chain formation, TR-FRET | inhibition, % at 20 µM | 330,000 compounds, 0.47% hits; in the data active = inhibition above about 45%, passing the limit was not always enough
Apaf-1 inh – human Apaf-1 inhibition; O14727; reconstituted apoptosome caspase-3 activity, DEVD-Rh110 fluorescence; inhibition, % at 20 µM; 330,000 compounds, 0.71% hits; AID 489030; active = inhibition of at least 40% at 20 µM;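 also: plate controls were DMSO wells for no effect and DEVD-CHO caspase inhibitor wells for full effect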
Target sequence (O14727 whole entry, looked up): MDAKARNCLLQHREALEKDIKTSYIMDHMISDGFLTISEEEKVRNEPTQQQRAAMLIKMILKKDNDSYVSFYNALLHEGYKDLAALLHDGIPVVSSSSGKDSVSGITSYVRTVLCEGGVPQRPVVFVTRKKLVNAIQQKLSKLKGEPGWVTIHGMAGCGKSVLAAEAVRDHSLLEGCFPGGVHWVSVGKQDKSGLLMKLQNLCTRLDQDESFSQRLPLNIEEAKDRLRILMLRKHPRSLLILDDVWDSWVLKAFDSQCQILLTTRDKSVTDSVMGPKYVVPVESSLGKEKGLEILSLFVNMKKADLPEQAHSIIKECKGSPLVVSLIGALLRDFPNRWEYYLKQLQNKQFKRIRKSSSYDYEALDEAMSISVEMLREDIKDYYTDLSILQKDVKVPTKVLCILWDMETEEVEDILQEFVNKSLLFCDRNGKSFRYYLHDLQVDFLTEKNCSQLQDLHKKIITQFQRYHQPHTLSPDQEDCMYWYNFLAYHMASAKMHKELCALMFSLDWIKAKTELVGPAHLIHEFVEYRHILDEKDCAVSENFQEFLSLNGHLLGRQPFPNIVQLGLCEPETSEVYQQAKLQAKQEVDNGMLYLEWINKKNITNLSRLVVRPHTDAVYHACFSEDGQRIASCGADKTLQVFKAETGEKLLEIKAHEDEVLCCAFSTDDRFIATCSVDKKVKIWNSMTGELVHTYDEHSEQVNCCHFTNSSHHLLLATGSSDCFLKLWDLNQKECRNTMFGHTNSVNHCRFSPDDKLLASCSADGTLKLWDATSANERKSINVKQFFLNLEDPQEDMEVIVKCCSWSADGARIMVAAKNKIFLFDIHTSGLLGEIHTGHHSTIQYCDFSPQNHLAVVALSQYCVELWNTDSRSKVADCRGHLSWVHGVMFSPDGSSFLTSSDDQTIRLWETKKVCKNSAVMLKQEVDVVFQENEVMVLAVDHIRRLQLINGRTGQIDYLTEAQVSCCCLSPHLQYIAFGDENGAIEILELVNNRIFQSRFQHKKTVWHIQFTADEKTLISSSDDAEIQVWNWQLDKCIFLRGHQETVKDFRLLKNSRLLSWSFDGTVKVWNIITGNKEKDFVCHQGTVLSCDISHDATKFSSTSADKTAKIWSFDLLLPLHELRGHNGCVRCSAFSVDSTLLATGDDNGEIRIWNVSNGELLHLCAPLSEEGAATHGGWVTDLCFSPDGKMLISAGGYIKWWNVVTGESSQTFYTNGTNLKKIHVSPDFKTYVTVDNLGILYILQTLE
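Material: cell-free apoptosome with Apaf-1, procaspase-3 and caspase-9; Buffer or medium: Hepes pH 7.5 with detergent and BSA; Reagent: cytochrome c trigger plus (Z-DEVD)2-Rh110 caspase-3 substrate; Times: compound with Apaf-1, dATP, procaspase-3 30 min, then 50 min reaction, room temperature; Technique: Rh110 fluorescence intensity.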
EBNA-1 confirm – EBNA-1 (EBV) inhibition, confirmation | shares compounds with EBNA-1 inhibitor | AID 2292 | 830 compounds, 35% hits | inhibition, % at 14.8 µM | Recombinant EBNA-1 DBD, Cy5-DNA fluorescence polarization;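 active = mean inhibition across replicates above a set limit taken from the earlier primary screen, cut at about 28% in these data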;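 also: plate controls were EBNA-1 protein with DMSO for no effect and wells lacking EBNA-1 for full effect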
ZTA DNA inh trip – ZTA (EBV) inhibition, triplicate counter-screen; shares compounds with EBNA-1 inhibitor; Zta-ZRE DNA binding, Cy5 fluorescence polarization; inhibition, % at 11.1 µM; 830 tested, under 10 active; AID 2328;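 active = mean inhibition over triplicates above a set limit taken from the primary EBNA-1 screen, cut at about 37% in these data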;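 also: purified full length Zta protein with Cy5 labeled ZRE DNA probe; 0% = Zta with DMSO and 100% = wells lacking Zta protein; inhibitors lower polarization by freeing the labeled DNA probe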
An asterisk follows results filed as active; . = no result shown. Rows were chosen to be rich in hits. Some 1.7% of all compounds tested hit in one or more screens of this group.

SMILES	PREPL inh	EBNA-1 inhibitor	ZTA counter	UBC13 polyUb	Apaf-1 inh	EBNA-1 confirm	ZTA DNA inh trip
Nc1nnnn1/N=C/c1ccccc1OCc1ccccc1	5.4	28.8*	9.5	6.3	10.0	13.9	-7.8
Cc1ccccc1OCc1nnc(SCC(=O)Nc2ccc3nc(SCC(=O)Nc4ccccc4)sc3c2)n1C	-16.1	44.1*	-16.1	-9.0	1.1	43.0*	12.0
CCOC(=O)c1oc2ccccc2c1NC(=O)c1ccc(S(=O)(=O)N(C)C)cc1	4.8	47.5*	-6.8	11.6	9.4	52.0*	6.4
Cc1csc(NC(=O)COc2ccc3c(C)cc(=O)oc3c2)n1	2.5	44.4*	15.1	12.3	-22.9	47.2*	10.4
O=C(NCCC(=O)N1CCN(c2ccccn2)CC1)c1ccc(Br)cc1	-25.6	-9.2	-9.9	1.9	6.5	.	.
CCc1ccccc1NC(=S)N=Nc1c(O)n(C)c2ccc(S(=O)(=O)N3CCOCC3)cc12	2.4	49.1*	-2.8	-39.5	0.6	-6.4	-1.1
CCCn1c(C)cc(/C=C(\C#N)C(=O)OCC(=O)Nc2cccc(OC)c2)c1C	0.3	67.2*	2.6	-6.4	19.4	0.4	2.2
CCOC(=O)c1oc2ccccc2c1NC(=O)c1ccc(S(=O)(=O)N2CCCC2)cc1	6.5	36.6*	-8.1	-2.3	26.0	46.6*	0.4
CCN(CC)S(=O)(=O)c1ccc(C(=O)NCc2ccc3[nH]c4c(c3c2)CCCC4)cc1	14.3	7.2	16.4	-28.3	9.0	.	.
COc1ccccc1NC(=O)Nc1ccc(C(N)=O)cc1	-4.8	46.2*	0.0	17.4	-9.7	-9.3	11.6
c1ccc(CNc2nc(-c3ccccc3)nc3ccccc23)cc1	-7.6	-7.2	-12.5	11.3	15.1	.	.
C/C(=N\NC(=O)C(N)=O)c1cccc([N+](=O)[O-])c1	-9.7	10.0	-4.8	11.6	-5.3	.	.
Cc1cc(N2CCN(C(=O)c3ccco3)CC2)c2ccccc2n1	11.8	-0.4	2.6	-1.6	-6.4	.	.
COc1ccc(/C=C2\SC(=O)N(CC(=O)NNC(=O)c3ccccc3O)C2=O)cc1	0.8	54.5*	-8.1	-19.1	3.7	6.8	7.9
COc1ccccc1OCc1nnc(SCC(=O)Nc2ccc(N3CCOCC3)cc2)n1C	0.2	-6.5	4.2	-11.9	7.1	.	.
CCCOc1ccccc1OCC(=O)Nc1ccc(S(=O)(=O)N2CCCC2)cc1	-3.0	6.5	-0.5	3.1	19.8	.	.
COc1ccc(N2CSC3=C(C#N)C(c4cc(OC)ccc4OC)CC(=O)N3C2)c(OC)c1 (stereo not given)	13.6	-13.9	-2.3	-50.4	32.0	.	.
CSCCC(NC(=O)/C(=C/c1ccc2c(c1)OCO2)NC(=O)c1cccc([N+](=O)[O-])c1)C(=O)O (stereo not given)	10.3	-3.1	-5.1	-6.2	-1.3	.	.
CCOC(=O)NC(=O)/C(N=Nc1ccc(C(F)(F)F)cc1)=C(\C)O	16.4	1.1	-14.7	-0.1	18.2	.	.
Cc1ccc(NC(=O)CSc2nnc(NC(=O)c3ccc(S(=O)(=O)N4CCOCC4)cc3)s2)cc1	0.0	56.4*	10.1	-4.7	-2.8	84.3*	11.1
O=S(=O)(NCCOc1ccccc1)c1ccc2ccccc2c1	-24.2	31.4*	9.1	1.8	-0.4	14.3	-2.4
COc1ccc(/C=C/C(=O)Oc2cccc(/C=N/NC(=O)c3cccc(F)c3)c2)cc1	-18.4	28.8*	0.4	-4.2	4.0	3.5	1.2
COc1ccc2sc(N(CCCN(C)C)C(=O)c3ccc(C(=O)c4ccccc4)cc3)nc2c1	-19.0	-9.1	-15.3	17.8	30.5	.	.
CCOc1ccc(C2C=C(c3ccc(C)cc3)Nc3nnnn32)cc1 (stereo not given)	-100.9	51.7*	8.8	0.3	8.5	2.3	6.2
O=C(Cn1nc(-c2ccc3c(c2)OCCO3)ccc1=O)Nc1ccc(N2CCOCC2)cc1	9.5	-0.2	7.9	-5.5	1.8	.	.
CC(C)=CCC/C(C)=C/CC/C(C)=C/CC/C(C)=C/CC1=C(C)C(=O)c2ccccc2C1=O	-6.1	4.3	-2.8	-27.3	25.8	.	.
CCC(=O)N1CCN(c2ccc(NC(=O)c3cc4ccccc4o3)cc2Cl)CC1	42.8	-2.6	4.2	6.6	24.5	.	.
